# Source: PubChem BioAssay
# In the library only some 1.9% were active in any assay of this set; here they are far more common.
# Rin1-Abl PPI inh = human Rin1-Abl interaction inhibition | AID 588664 | inhibition, % at 7.35 µM | TR-FRET Rin1/Abl binding, biochemical | P00519+Q13671 | 0.4% of 360,000 active; in the data active = inhibition above about 5%, passing the limit was not always enough
# SR-BI DiI inh = inhibitors of mouse SR-BI mediated HDL lipid uptake. Q61009. ldlA[mSR-BI] CHO cells, DiI-HDL uptake fluorescence, 3 h. 0.96% of 320,000 active. inhibition, % at 12.5 µM;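 active = mean replicate inhibition of at least 70% and a set share of replicates each scoring 70 or more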;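 note: 0% = median of neutral control wells and 100% = median of positive control wells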
# Target sequence (Q61009 whole entry, looked up): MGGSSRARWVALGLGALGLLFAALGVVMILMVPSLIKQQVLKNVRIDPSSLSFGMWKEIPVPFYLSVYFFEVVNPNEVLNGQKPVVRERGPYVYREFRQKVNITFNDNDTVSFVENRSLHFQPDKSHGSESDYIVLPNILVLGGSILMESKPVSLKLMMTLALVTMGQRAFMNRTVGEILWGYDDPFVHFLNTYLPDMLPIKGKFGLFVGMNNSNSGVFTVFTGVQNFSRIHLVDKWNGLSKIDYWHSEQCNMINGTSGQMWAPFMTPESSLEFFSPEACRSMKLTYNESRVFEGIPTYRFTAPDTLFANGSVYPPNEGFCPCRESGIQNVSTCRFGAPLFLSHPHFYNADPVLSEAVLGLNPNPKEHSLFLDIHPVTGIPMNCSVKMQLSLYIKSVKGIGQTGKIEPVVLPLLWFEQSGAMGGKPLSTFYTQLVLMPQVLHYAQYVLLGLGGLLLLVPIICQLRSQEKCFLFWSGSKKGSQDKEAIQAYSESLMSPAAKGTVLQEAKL
# GRK2 inh = blocks RNA aptamer binding to human GRK2; P25098; bead flow cytometry, FAM-aptamer displacement from GRK2; inhibition of aptamer binding, % at 10 µM; 0.59% of 330,000 active;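 active = inhibition of aptamer binding above 40%, roughly 3 SD of noise, on plates passing a quality check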;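 note: median bead fluorescence of bound FAM aptamer so fluorescent compounds give negative values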
# SR-BI uptake up = enhances SR-BI lipid uptake from DiI-HDL; 0.096% of 320,000 active; AID 504775; CHO ldlA[mSR-BI] cells, DiI-HDL uptake fluorescence, 3 h; 100 = double the neutral-control signal; activation, % at 12.5 µM;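 active = mean replicate activation of at least 60% and every replicate at or above 60%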;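 note: 0% = median plate neutral-control signal and 100% = twice that signal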
#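 Test system: SR-BI-overexpressing, LDLR-lacking CHO cells; Also added: labelled HDL, 10 µg/mL; Measured by: bottom-read cell fluorescence after medium removal, ex 550/em 595 nm; Timing: 3 h uptake period with compound, 37 °C; Buffer or medium: F12, 0.5% BSA, 25 mM HEPES; Doses: single compound concentration, delivered by pin transfer.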
# GRK2 inh confirm = confirmation of human GRK2 inhibitors displacing RNA aptamer; bead-bound GRK2, FAM-aptamer displacement, flow cytometry; 4% of 2,000 active; shares compounds with GRK2 inh; aptamer displacement, % at 10 µM;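 active = aptamer displacement above 40%, near three times the noise of non-fluorescent compounds, on plates passing quality checks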;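 note: negative values mostly reflect intrinsic compound fluorescence rather than true enhancement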
# Aptamer quench = counter-screen for GRK2 aptamer inhibitors: fluorescent aptamer quenchers; Fluorescent RNA aptamer beads, quenching, flow cytometry; stronger effect = higher value; 110 tested, under 10 active; shares compounds with GRK2 inh; fluorescence change (kMESF span), kMESF (test concentration not listed);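 active = compounds whose bead fluorescence drops by more than 37 kMESF across the dose range, marking them as dye quenchers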
# FAM quench CP1 = counter-screen for GRK2 aptamer inhibitors: fluorescent aptamer quenchers | fluorescence response (% of DMSO), % at 10 µM | Carboxyfluorescein RNA aptamer on beads, flow cytometry quenching; stronger effect = lower value | 2,000 tested, under 10 active | shares compounds with GRK2 inh | AID 504580;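 active = compounds that quench the bead-bound fluorescent RNA probe, cutting fluorescence to under half of the solvent control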;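 note: counterscreen run without GRK2 so only probe quenching by compound is measured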
# GRK2 CP2 = confirmation of human GRK2 inhibitors binding RNA aptamer site. shares compounds with GRK2 inh. 360 tested, under 10 active. bead-bound GRK2, FAM-aptamer displacement, flow cytometry. inhibition of aptamer binding, % at 10 µM;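 active = inhibition of aptamer binding above 40%, about triple the noise seen with nonglowing compounds, on plates passing quality control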;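 note: negative values mostly come from compounds that fluoresce themselves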
# FAM quench SP = quenches fluorescent RNA aptamer, GRK2 hit artifact; AID 588494; carboxyfluorescein RNA aptamer beads, flow cytometry quenching; stronger effect = lower value; fluorescence response vs DMSO, % at 10 µM; 360 tested, under 10 active; shares compounds with GRK2 inh;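 active = response vs DMSO under 50%, meaning signal dropped by over half, treated as fluorescence quencher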;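 note: labelled aptamer on streptavidin beads without GRK2 as a quench counter-screen; 100% = bead fluorescence of DMSO wells and lower means quenching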
# Starred values were filed as active, the others as inactive; x = no result given.
SMILES,Rin1-Abl PPI inh,SR-BI DiI inh,GRK2 inh,SR-BI uptake up,GRK2 inh confirm,FAM quench CP1,others
CC(=O)NC1C(=O)N(CCN2CCOCC2)c2ccc(Cl)cc21 (centres undefined),-1,-6,98*,6,-2,99,
Cc1cc(C)cc(C(=O)NCC(=O)OCC(=O)NCC(F)(F)F)c1,-1,1,96*,-1,3,100,
O=C(CCc1ccccc1)Nc1nc2n(n1)C(c1ccc(Cl)cc1)CC(=O)N2 (centres undefined),2,-21,100*,21,-3,95,
Nc1c2c(nc3sc4c(c13)CCCC4)CCCCCC2,0,9,83*,-9,-4,92,
COc1ccccc1S(=O)(=O)N(C)C[C@@H]1OCc2cn(nn2)CCCC(=O)N([C@@H](C)CO)C[C@H]1C,-5,x,x,x,x,x,
CCCCCCN1C[C@H](O)[C@@H](n2cc(-c3ccc(F)cc3)nn2)C[C@@H]1c1ccc(C)cc1,1,x,x,x,x,x,
O=C(c1cc(C2CC2)nn1-c1ccccc1)N1CCN(Cc2ccccc2)CC1,-3,x,x,x,x,x,
CC1CN(C(=O)c2cccc(S(=O)(=O)N3CCOCC3)c2)CC(C)O1 (centres undefined),-2,-14,27,14,1,100,
Brc1ccc(/C=N/Nc2nc3ccccc3o2)cc1,-2,9,0,-9,x,x,
CC(=O)NC1C(=O)N(CCN2CCOCC2)c2ccc(C)cc21 (centres undefined),5,-21,20,21,x,x,
CCn1c(C(=O)O)c(CC(=O)N(C)c2ccc(OC)cc2OC)c2ccccc21,-1,28,58*,-28,6,75,
COc1ccccc1OCC(=O)Nc1ccc(Cl)cc1,-4,8,0,-8,x,x,
Cn1c(SCc2ccccc2Cl)nc2c1c(=O)[nH]c(=O)n2C,0,26,71*,-26,-2,95,
CCOC(=O)c1cc(-c2cccs2)nc2c1c(C)nn2-c1ccccn1,-5,30,1,-30,x,x,
COc1ccc(Br)c(C(=O)OCC(=O)N2CCC(Cc3ccccc3)CC2)c1,2,39,x,-39,x,x,
CC[C@]12c3[nH]c4ccc(Cl)cc4c3CCN1C(=O)[C@@H](CC(=O)NCC13CC4CC(CC(C4)C1)C3)C[C@@H]2C(=O)N1CCN(C(=O)C2CC2)CC1,4,-42,0,42,x,x,
CN1CCc2nc3sc(C(=O)C45CC6CC(CC(C6)C4)C5)c(N)c3cc2C1,-1,11,51*,-11,-21,93,
COCOc1ccc(C=O)c(O)c1,-4,-10,0,10,x,x,
CC(=O)c1ccc(Nc2nc(-c3sc(C)nc3C)cs2)cc1,-4,x,x,x,x,x,
CN(c1ncc(C(F)(F)F)cc1Cl)N1C(=O)c2cccc([N+](=O)[O-])c2C1=O,2,-5,57*,5,0,102,
CC(C)c1nnc(NC(=O)CCS(=O)(=O)c2ccccc2)s1,1,x,0,x,-2,113,
O=C(NCCCN1CCOCC1)C1CCN(S(=O)(=O)c2cccc(C(F)(F)F)c2)CC1,-3,-23,0,23,x,x,
COc1cccc(NC(=O)CCC2CCN(C(=O)C(OC)c3ccccc3)CC2)c1 (centres undefined),-2,x,x,x,x,x,
O=C(O)c1ccccc1-c1ncc(-c2ccccc2)o1,-2,-13,1,13,x,x,
CCC(CO)Nc1ccc(-c2n[nH]c(=O)c3ccccc23)cc1[N+](=O)[O-] (centres undefined),-7,56,60*,-56,x,x,GRK2 CP2=-3;FAM quench SP=105
SMILES,Rin1-Abl PPI inh,SR-BI DiI inh,GRK2 inh,SR-BI uptake up,GRK2 inh confirm,FAM quench CP1,others
COc1ccc(OCC(=O)N2CCN(c3nnc(-c4ccccc4)c4ccccc34)CC2)cc1,-1,56,2,-56,x,x,
Cc1cccc(NC(=O)COc2cccc3c2CCNC3=O)c1,1,x,x,x,x,x,
Cc1cc2cc(CNC(=S)Nc3ccc(OC(F)F)cc3)ccc2[nH]1,-2,45,0,-45,x,x,
C/C=C(/C)C(=O)OC1c2c(ccc3ccc(=O)oc23)OC(C)(C)C1OC(=O)/C(C)=C\C (centres undefined),-4,9,70*,-9,-2,100,
O=C(COC(=O)COc1ccc(Br)cc1)NC1CCCC1,1,-8,0,8,x,x,
COc1ccc(CNC(=O)C2CC(C)=C(C)CC2C(=O)O)cc1OC (centres undefined),1,-10,0,10,x,x,GRK2 CP2=6;FAM quench SP=98
COCCNC(=O)C1CCCN(Cc2cccc(C(F)(F)F)c2)CC1 (centres undefined),-2,x,x,x,x,x,
COc1ccc(C(CC(=O)N2CCOCC2)c2c(OC)cc(OC)c3c(-c4ccccc4)cc(=O)oc23)cc1 (centres undefined),0,24,48*,-24,-1,94,
Nc1nc(SCc2ccccn2)c2ncn(C3OC(CO)C(O)C3O)c2n1 (centres undefined),2,14,x,-14,x,x,
C[C@H](CO)N1C[C@H](C)[C@@H](CN(C)S(=O)(=O)c2ccc(F)cc2)Oc2ccc(NS(=O)(=O)c3ccccc3)cc2C1=O,-2,-2,0,2,x,x,
C#CCOCCOCCOCCNc1nc(N2CCN(C(=O)C(Cc3ccc(O)cc3)n3cc(C(N)C(C)CC)nn3)CC2)nc(N2CCN(C(=O)C(Cc3ccc(O)cc3)n3cc(C(N)C(C)CC)nn3)CC2)n1 (centres undefined),8,-19,0,19,x,x,
COC(=O)c1ccc(Cn2cnc3c(Cl)ncnc32)cc1,4,3,x,-3,x,x,
CCOc1ccc(-c2c(C(=O)N/N=C/c3ccc(Cl)cc3)nnn2-c2nonc2N)cc1,2,55,0,-55,x,x,
C#CCn1c(=NC(=O)c2ccc(Cl)s2)sc2cccc(OC)c21,-5,17,76*,-17,2,99,
CC(Oc1ccc([N+](=O)[O-])cc1Cl)C(=O)Nc1ccc(C(N)=O)cc1 (centres undefined),1,7,95*,-7,3,102,
CC(=O)Oc1ccc(C(=O)[C@H]2[C@H]3C(=O)N(c4cccc5ccccc45)C(=O)[C@H]3[C@@H]3C=CC=NN32)cc1,0,35,73*,-35,x,x,GRK2 CP2=8;FAM quench SP=101
CCOC(=O)c1ccc(N=c2scc(C)n2CC)cc1,-1,11,3,-11,x,x,
COc1ccc(NC(=O)N(C)C[C@H]2Oc3ccc(NC(=O)Cc4ccccc4)cc3C(=O)N([C@H](C)CO)C[C@@H]2C)cc1,2,14,0,-14,x,x,
O=C(c1ccccc1)c1ccc(O)c(O)c1O,9,-11,x,11,x,x,
COc1ccc(/C=N/NC(=O)C(=O)Nc2ccccn2)cc1OC,-3,3,0,-3,x,x,
CCCCOCCCNc1ncnc2c1[nH]c1ccccc12,-2,-6,53*,6,-8,99,
